Measurements pooled from the literature.
Protocols differ between the studies behind these lines.
Read-out: cell growth or viability

Structure (SMILES)	cell line	test	conditions	measurement	result
Cc1n[nH]c2ccc3nc(-c4ccc(C(=O)NCCN(C)C)cc4)c4c(c3c12)CCCC4	Kasumi 1		72 h	GI50	148 nM
Cc1nc(Nc2ncc(C(=O)Nc3c(C)cccc3Cl)s2)cc(N2CC[C@H](O)C2)n1	Toledo	ATP luminescence	10 µM, 72 h	inhibition	50%
C=C1CC[C@@H]2[C@](C)(CO)[C@H](O)CC[C@@]2(C)[C@@H]1C/C=C1/C(=O)OC[C@H]1O	SW480	MTT	72 h	IC50	4170 nM
Cc1n[nH]c2ccc3nc(-c4ccc(C(=O)NCCN(C)C)cc4F)c4c(c3c12)CCCCC4	Kasumi 1		72 h	GI50	397 nM
COc1cccc2c1C(=O)c1c(O)c3c(c(O)c1C2=O)C[C@@](O)(C(=O)CO)C[C@@H]3O[C@H]1C[C@H](N)[C@H](O)[C@H](C)O1	SW480	MTT	72 h	IC50	90 nM
Cc1nc(NC(=O)N2CCC[C@H]2C(N)=O)sc1-c1ccnc(C(C)(C)C(F)(F)F)c1	HGC-27	ATP luminescence	5 days	EC50	20100 nM
CCN(CC)c1ccc(C=NNC(=O)CSc2nc3ccccc3c(=O)n2Cc2ccc(S(N)(=O)=O)cc2)c(O)c1	NCI/ADR-RES	SRB		GI50	> 100000 nM
C[C@H](Nc1ccc2c(c1)OCCn1cc(N3C(=O)OC[C@H]3C(F)F)nc1-2)C(N)=O	HGC-27	ATP luminescence	5 days	EC50	120 nM
NNc1nc2c(Cl)cc(Cl)cc2c(=O)n1-c1ccc(F)cc1	SW480	MTT	48 h	IC50	52000 nM
